Source: ChEMBL document CHEMBL1122517, “2-Phenylindoles. Relationship between structure, estrogen receptor affinity, and mammary tumor inhibiting activity in the rat” (1984)

Key:
[1] = target: T1, Estrogen receptor (Mus musculus) (UniProt O08537+P19785); experiment: Uterotrophic activity in mice as uterus dry weight (mg)/body weight (g) *100 at 25 ug dose; assay type: functional, tissue-based
How it was run: (§1)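 Immature 19-day-old female NMRI mice, groups of 10. Compound dose per animal in olive oil (50 µL) sc on 3 consecutive days. Mice were killed 24 h after the last injection. Uteri were Bouin-fixed 20 h, cleaned, washed with alcoholic LiCl, and dried at 100 °C for 24 h. Effect = uterine dry weight (mg)/body weight (g) ×100; mean ± SD.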

[2] = target: T1, Estrogen receptor (Mus musculus); experiment: Percentage inhibition of uterotrophic activity at 25 ug dose; assay type: functional
How it was run: (§2)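 Antiuterotrophic test in immature 19-day-old female NMRI mice (n=10), dosed sc on 3 consecutive days with 0.4 µg estrone per animal per day plus compound in olive oil. Uterine dry weight/body weight ×100 was read 24 h after the last dose. Inhibition % = 100 − [(E_S,T − E_V)/(E_S − E_V)]×100.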

[3] = target: T1, Estrogen receptor (Mus musculus); experiment: Uterotrophic activity in mice as uterus dry weight (mg)/body weight (g) *100 at 5 ug dose; assay type: functional, tissue-based; how it was run: as §1
[4] = target: T1, Estrogen receptor (Mus musculus); experiment: Uterotrophic activity in mice as uterus dry weight (mg)/body weight (g) *100 at 1 ug dose; assay type: functional, tissue-based; how it was run: as §1
[5] = target: T1, Estrogen receptor (Mus musculus); experiment: Uterotrophic activity in mice as uterus dry weight (mg)/body weight (g) *100 at 0.2 ug dose; assay type: functional, tissue-based; how it was run: as §1
[6] = target: T1, Estrogen receptor (Mus musculus); experiment: Anti-uterotrophic activity in mice as uterus dry weight (mg)/body weight (g) *100 at 1 ug dose; assay type: functional, tissue-based
How it was run: (§3)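 Immature female NMRI mice, 19 days old, groups of 10, given sc injections on 3 consecutive days. Each injection held 0.4 μg estrone plus the indole dose per animal, in olive oil (50 μL). Killed 24 h after the last injection. Uteri were fixed in Bouin solution, washed, and dried 24 h at 100 °C. Read-out was uterine dry weight (mg)/body weight (g) × 100, mean ± SD.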

[7] = target: T1, Estrogen receptor (Mus musculus); experiment: Percentage inhibition of uterotrophic activity at 5 ug dose; assay type: functional; how it was run: as §2
[8] = target: T1, Estrogen receptor (Mus musculus); experiment: Percentage inhibition of uterotrophic activity at 125 ug dose; assay type: functional; how it was run: as §2
[9] = target: T1, Estrogen receptor (Mus musculus); experiment: Anti-uterotrophic activity in mice as uterus dry weight (mg)/body weight (g) *100 at 125 ug dose; assay type: functional, tissue-based; how it was run: as §3
[10] = target: T1, Estrogen receptor (Mus musculus); experiment: Percentage inhibition of uterotrophic activity at 1 ug dose; assay type: functional; how it was run: as §2
[11] = target: T1, Estrogen receptor (Mus musculus); experiment: Anti-uterotrophic activity in mice as uterus dry weight (mg)/body weight (g) *100 at 5 ug dose; assay type: functional, tissue-based; how it was run: as §3
[12] = target: T1, Estrogen receptor (Mus musculus); experiment: Anti-uterotrophic activity in mice as uterus dry weight (mg)/body weight (g) *100 at 25 ug dose; assay type: functional, tissue-based; how it was run: as §3
[13] = target: Estrogen receptor (Bos taurus) (UniProt Q9XSB5+P49884); experiment: Relative binding affinity for the calf uterine estrogen receptor measured as the ratio of molar concentration of 17-beta-estradiol (E2) and inhibitor required to decrease the amount of bound [3H]E2 by 50%; assay type: protein assay
How it was run: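 Competitive binding in calf uterine cytosol with 5×10^-9 M [3H]estradiol, 18 h at 4 °C, Tris/EDTA buffer (0.01 M, pH 7.5). Unbound ligand was removed with dextran-coated charcoal (90 min, 4 °C) and supernatant radioactivity counted. Six competitor concentrations gave 10–90% bound. From semilog plots, RBA = ratio of molar concentrations of estradiol to compound giving 50% decrease in binding, ×100.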

[14] = target: T1, Estrogen receptor (Mus musculus); experiment: Uterotrophic activity in mice as uterus dry weight (mg)/body weight (g) *100 at 125 ug dose; assay type: functional, tissue-based; how it was run: as §1
Rattus norvegicus [15] = organism: Rattus norvegicus; experiment: Percent progressive DMBA-induced mammary carcinoma tumors in rats at 1.8 mg dose; assay type: functional
How it was run: (§4)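 Female Sprague-Dawley rats, 50 days old, given a single 20 mg DMBA dose in 1 mL olive oil by gavage. Rats were palpated twice weekly from day 30, and those without tumors by day 70 were discarded. Rats were randomized once tumor area exceeded 140 mm². Drug dose was per kg in olive oil (1 mL/kg) sc, single dose Mon–Thu and double dose Fri. Tumor area (caliper, two perpendicular axes) and body weight were measured twice weekly.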

Rattus norvegicus [16] = organism: Rattus norvegicus; experiment: Change in DMBA-induced mammary carcinoma tumor area in rats at 1.8 mg dose; 47-510; assay type: functional
How it was run: (§5)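 Female Sprague-Dawley rats got one 20 mg DMBA dose by gavage at 50 days old and were palpated twice weekly from day 30. Rats were randomized once tumor area exceeded 140 mm². Dose (per kg) was given sc in olive oil, once daily Monday to Thursday and doubled on Friday. Tumor area was taken from caliper measurements of two perpendicular axes, twice weekly. Change per animal is given as median % and range.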

Rattus norvegicus [17] = organism: Rattus norvegicus; experiment: (§6) Change in DMBA-induced mammary carcinoma tumor area in rats at 1.8 mg dose; assay type: functional; how it was run: as §5
Rattus norvegicus [18] = organism: Rattus norvegicus; experiment: Change in body weight of DMBA-induced mammary carcinoma tumor bearing rats at 1.8 mg dose; assay type: functional
How it was run: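 DMBA-induced tumor-bearing Sprague-Dawley rats (20 mg DMBA by gavage at 50 days old), randomized when tumor area exceeded 140 mm². Dose per kg was given sc in olive oil, single dose daily Monday to Thursday, double dose Friday. Body weight was measured twice weekly. Read-out was % change in body weight.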

Rattus norvegicus [19] = organism: Rattus norvegicus; experiment: Partial remission (%) of DMBA-induced mammary carcinoma tumors in rats at 1.8 mg dose; assay type: functional
How it was run: (§7)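 DMBA-induced tumors in Sprague-Dawley rats, entered when tumor area exceeded 140 mm². Dose per kg was given sc in olive oil, daily Monday to Thursday with a double dose Friday. Tumors were measured by calipers twice weekly. Tumor number was counted at the start of the test. Complete remission meant the tumor was no longer palpable. Partial remission meant reduction to ≤50% of initial size. New tumor appearance was recorded.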

Rattus norvegicus [20] = organism: Rattus norvegicus; experiment: Formation of new DMBA-induced mammary carcinoma tumors in rats at 1.8 mg dose; assay type: functional; how it was run: as §7
Rattus norvegicus [21] = organism: Rattus norvegicus; experiment: as §6; assay type: functional; how it was run: as §5; remark: listed apart in the source
Rattus norvegicus [22] = organism: Rattus norvegicus; experiment: Percent unchanged DMBA-induced mammary carcinoma tumors in rats at 1.8 mg dose; assay type: functional; how it was run: as §4
Rattus norvegicus [23] = organism: Rattus norvegicus; experiment: Number of DMBA-induced mammary carcinoma tumors in rats at 1.8 mg dose; assay type: functional; how it was run: as §7

T1 sequence (O08537 whole entry, looked up): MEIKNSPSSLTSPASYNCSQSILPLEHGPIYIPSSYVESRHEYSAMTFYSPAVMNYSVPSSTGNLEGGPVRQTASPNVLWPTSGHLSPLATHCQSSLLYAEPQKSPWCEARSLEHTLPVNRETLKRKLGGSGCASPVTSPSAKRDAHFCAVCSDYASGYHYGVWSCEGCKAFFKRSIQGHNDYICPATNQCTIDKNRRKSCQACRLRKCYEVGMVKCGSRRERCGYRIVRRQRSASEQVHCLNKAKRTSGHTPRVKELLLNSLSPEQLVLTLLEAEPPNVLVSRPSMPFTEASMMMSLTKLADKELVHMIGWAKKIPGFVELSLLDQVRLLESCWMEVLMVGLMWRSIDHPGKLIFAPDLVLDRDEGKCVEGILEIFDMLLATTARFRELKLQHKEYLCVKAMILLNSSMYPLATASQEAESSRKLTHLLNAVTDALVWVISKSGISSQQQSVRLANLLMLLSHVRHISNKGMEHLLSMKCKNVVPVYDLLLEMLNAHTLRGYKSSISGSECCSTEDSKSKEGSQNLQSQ
T1 sequence (P19785 whole entry, looked up): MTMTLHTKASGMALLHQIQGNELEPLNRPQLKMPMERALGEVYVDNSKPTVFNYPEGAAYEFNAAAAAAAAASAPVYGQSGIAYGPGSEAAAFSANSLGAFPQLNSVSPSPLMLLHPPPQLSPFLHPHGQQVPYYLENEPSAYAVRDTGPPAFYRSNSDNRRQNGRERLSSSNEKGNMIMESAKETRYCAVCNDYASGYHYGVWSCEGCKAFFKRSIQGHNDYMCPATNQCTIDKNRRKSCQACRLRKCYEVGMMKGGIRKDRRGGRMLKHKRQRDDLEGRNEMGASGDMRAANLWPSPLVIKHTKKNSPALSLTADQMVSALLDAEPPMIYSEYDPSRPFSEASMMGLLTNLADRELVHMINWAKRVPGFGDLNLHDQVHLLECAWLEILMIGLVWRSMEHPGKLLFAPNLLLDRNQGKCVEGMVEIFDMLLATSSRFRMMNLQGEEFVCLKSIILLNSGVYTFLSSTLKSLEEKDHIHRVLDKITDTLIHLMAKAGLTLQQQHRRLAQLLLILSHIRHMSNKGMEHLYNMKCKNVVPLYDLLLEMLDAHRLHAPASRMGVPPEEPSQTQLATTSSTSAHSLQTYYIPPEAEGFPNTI

CC(=O)Oc1ccc(-c2c(C)c3ccc(OC(C)=O)cc3n2C)cc1
Uterotrophic effect [1]: 24.2 | inhibition [2]: 23% | Uterotrophic effect [3]: 21.4 | Uterotrophic effect [4]: 18.6 | Uterotrophic effect [5]: 18.2 | Anti-uterotrophic effect [6]: 32.3 | inhibition [7]: 7% | inhibition [8]: 33% | Anti-uterotrophic effect [9]: 31.7 | inhibition [10]: 31% | Anti-uterotrophic effect [11]: 38.2 | Anti-uterotrophic effect [12]: 34.3

CCc1c(-c2ccc(O)cc2)n(CC)c2cc(O)ccc12
RBA [13]: 21

CCCCn1c(-c2ccc(O)cc2)cc2ccc(O)cc21
RBA [13]: 4.3

CCc1c(-c2ccc(OC(C)=O)cc2)n(CC)c2ccc(OC(C)=O)cc12
Uterotrophic effect [1]: 42.4 | Uterotrophic effect [3]: 39.1 | Uterotrophic effect [4]: 29.5 | Uterotrophic effect [14]: 40.2

Oc1ccc(-c2cc3ccc(O)cc3[nH]2)cc1
RBA [13]: 0.01

Cc1c(-c2ccc(O)cc2)n(C)c2cc(O)ccc12
RBA [13]: 10

CCCc1c(-c2ccc(O)cc2)n(CCC)c2ccc(O)cc12
RBA [13]: 1.7

CCCn1c(-c2ccc(O)cc2)cc2cc(O)ccc21
RBA [13]: 18

CCc1c(-c2ccc(O)cc2)n(C)c2cc(O)ccc12
RBA [13]: 5.9

CCn1c(-c2cccc(OC(C)=O)c2)c(C)c2ccc(OC(C)=O)cc21
Uterotrophic effect [1]: 30.2 | inhibition [2]: 15% | Uterotrophic effect [3]: 17.2 | Uterotrophic effect [4]: 15.2 | Uterotrophic effect [14]: 39.1 | Anti-uterotrophic effect [6]: 46.9 | inhibition [7]: 11% | inhibition [8]: 26% | Anti-uterotrophic effect [9]: 37.4 | Anti-uterotrophic effect [11]: 41.7 | Anti-uterotrophic effect [12]: 40.6

CCn1c(-c2cccc(O)c2)c(C)c2cc(O)ccc21
RBA [13]: 2.2

Cc1c(-c2ccc(O)cc2)[nH]c2cc(O)ccc12
RBA [13]: 0.06

CCn1c(-c2ccc(O)cc2)cc2ccc(O)cc21
RBA [13]: 16

CCCn1c(-c2cccc(O)c2)c(C)c2ccc(O)cc21
RBA [13]: 3.5

CCn1c(-c2ccc(O)cc2)c(C)c2ccc(O)cc21
RBA [13]: 33

Cc1c(-c2ccc(O)cc2)n(C(C)C)c2ccc(O)cc12
RBA [13]: 3.5

CCCn1c(-c2cccc(O)c2)c(C)c2cc(O)ccc21
RBA [13]: 7.4

CCc1c(-c2ccc(O)cc2)n(CC)c2ccc(O)cc12
RBA [13]: 23

CCCCCn1c(-c2ccc(O)cc2)c(C)c2cc(O)ccc21
RBA [13]: 2.3

CCCn1c(-c2ccc(O)cc2)c(C)c2ccc(O)cc21
RBA [13]: 13

CCCCn1c(-c2ccc(O)cc2)c(C)c2cc(O)ccc21
RBA [13]: 4.6

Cc1c(-c2ccc(O)cc2)n(C)c2ccc(O)cc12
RBA [13]: 4.6

CCCn1c(-c2ccc(OC(C)=O)cc2)c(C)c2cc(OC(C)=O)ccc21
Uterotrophic effect [1]: 28.5 | Progressed tumors (Rattus norvegicus [15]): 55% | inhibition [2]: 66% | Change of tumor area (Rattus norvegicus [16]): 47% | Change of tumor area (Rattus norvegicus [17]): 198% | Change of body weight (Rattus norvegicus [18]): 2% | Uterotrophic effect [3]: 23 | Uterotrophic effect [4]: 21.7 | Partial remission (Rattus norvegicus [19]): 8% | Uterotrophic effect [5]: 16.7 | Anti-uterotrophic effect [6]: 45.2 | inhibition [7]: 37% | inhibition [8]: 67% | Anti-uterotrophic effect [9]: 29.3 | inhibition [10]: 24% | New tumors (Rattus norvegicus [20]): 27 | Change of tumor area (Rattus norvegicus [21]): 198% | Anti-uterotrophic effect [11]: 40.3 | Static tumors (Rattus norvegicus [22]): 30% | No. of tumors (Rattus norvegicus [23]): 34 | Anti-uterotrophic effect [12]: 29.8

CCCn1c(-c2ccc(O)cc2)c(CC)c2ccc(O)cc21
RBA [13]: 19

Cc1c(-c2cccc(O)c2)n(C)c2ccc(O)cc12
RBA [13]: 0.6

CCn1c(-c2cccc(O)c2)cc2ccc(O)cc21
RBA [13]: 1.7

Cc1c(-c2ccc(O)cc2)[nH]c2ccc(O)cc12
RBA [13]: 0.06

Cn1c(-c2ccc(O)cc2)cc2cc(O)ccc21
RBA [13]: 0.8

CCCn1c(-c2ccc(O)cc2)c(C)c2cc(O)ccc21
RBA [13]: 16

CCn1c(-c2ccc(O)cc2)cc2cc(O)ccc21
RBA [13]: 5.8

CCCn1c(-c2ccc(O)cc2)cc2ccc(O)cc21
RBA [13]: 8.5

CCn1c(-c2ccc(O)cc2)c(C)c2cccc(O)c21
RBA [13]: 0.02

CCc1c(-c2ccc(O)cc2)[nH]c2cc(O)ccc12
RBA [13]: 0.13

Cc1c(-c2ccc(O)cc2)n(C(C)C)c2cc(O)ccc12
RBA [13]: 13

CCn1c(-c2cccc(O)c2)c(C)c2ccc(O)cc21
RBA [13]: 3

CCn1c(-c2cccc(O)c2)cc2cc(O)ccc21
RBA [13]: 1.7

Oc1ccc(-c2cc3cc(O)ccc3[nH]2)cc1
RBA [13]: 0.01

Cc1c(-c2cccc(O)c2)n(C)c2cc(O)ccc12
RBA [13]: 0.55

Cn1c(-c2ccc(O)cc2)cc2ccc(O)cc21
RBA [13]: 3.8

CCn1c(-c2ccc(O)cc2)c(C)c2cc(O)ccc21
RBA [13]: 9.5
